# The campaign covered roughly 2,500 compounds. About 460 (18%) were called active. Not all results are given here. Unmarked numbers belong to inactive results.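 The calls were made as follows: active = mean activation above a cutoff of low control average plus 3 SD from the earlier screen (cut at about 12% in these data); inactive = the rest.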
# Assay: compound fluorescence interference without thin filaments, confirmation, artefact control for cardiac RTF calcium sensitizer project, biochemical (AID 504382)
# Conditions: IANBD fluorescence interference counterscreen, buffer, EC20 Ca2+; at 7.2 µM; hits give high values; scaled: EC20 calcium 0, EC100 calcium 100
# Procedure, shortened: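 Technique: fluorescence, 480/540 nm / Medium: MOPS-based buffer with KCl, MgCl2, EGTA, NTA, DTT, pH 7.2 / Probe or stimulus: calcium at EC20 level, 0.472 mM final / Repeats: triplicate wells per compound / Times: 15 min compound exposure at 25 °C / Measure: compound fluorescence interference relative to control well signal range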
row,Structure (SMILES),fluorescence artifact activation
1,COCCNC(=O)c1c(CS(=O)(=O)c2ccccc2)noc1C(=O)NCc1ccccc1,-0.04%
2,S=C1NC2=C(CCCC2=C2SCCCS2)C(c2ccccc2)N1 (stereo unspecified),0.29%
3,COc1ccc(C2C(C(=O)c3cccs3)=C(O)C(=O)N2c2nnc(C)s2)cc1OC (stereo unspecified),0.77%
4,c1ccc(Nc2nc3ccccc3n3cnnc23)cc1,0.03%
5,CCOC(=O)C1=C(C)N=c2s/c(=C/c3ccc(OCC(=O)O)c(OC)c3)c(=O)n2C1c1ccc(Cl)cc1 (stereo unspecified),-0.04%
6,Cc1ccc(N2CN(Cc3cccnc3)CNC2=S)cc1,0.4%
7,O=C(Cn1ncc2c3ccccc3n(Cc3cccc(Cl)c3)c2c1=O)NCC1CCCO1 (stereo unspecified),0.38%
8,CCN(CC)c1ccc2cc(C(=O)NCc3ccc(F)cc3)c(=N)oc2c1,17.9% (active)
9,COc1cc(/C=C/C(=O)CC(=O)/C=C/c2ccc(O)c(OC)c2)ccc1O,0.15%
10,CCc1ccc(/C=C2/C(=O)N(C)C(=S)N2CC(=O)OC)s1,2.56%
11,COc1ccc(/C=c2\s/c(=C/C(=O)c3ccc(C)cc3)[nH]c2=O)c(OC)c1,0.16%
12,CCCCN(C(=O)c1ccc2c(c1)OCCO2)c1c(N)n(CCCC)c(=O)[nH]c1=O,-0.02%
13,O=C1c2ccccc2C(=O)N1CC1=NCCc2ccccc21,0.03%
14,CN(C)c1ccc(C2C=C(c3ccc(Cl)cc3OC(F)F)Nc3ncnn32)cc1 (stereo unspecified),28.8% (active)
15,Nc1ccc(-c2c3ccc(=O)cc-3oc3cc(O)ccc23)cc1C(=O)O,-0.02%
16,O=C(C1CCN(Cc2ccc(OCc3ccccc3)cc2)CC1)N1CCCC1,0.13%
17,O=C(c1cccs1)N1CCN=C1SCc1cccc(F)c1,0.02%
18,COc1ccc(CC(=O)N(C)Cc2cccc(F)c2)cc1S(=O)(=O)N1CCOCC1,0.26%
19,Oc1ccc2ccc3cccc[n+]3c2c1,12.9% (active)
20,COC(C(=O)Nc1c(F)cccc1F)c1ccccc1 (stereo unspecified),0.18%
21,COc1ccc(-n2c(C)cc(/C=C3\SC(=S)N(Cc4ccco4)C3=O)c2C)cc1,91.9% (active)
22,CCCCC1OC23CCCCC2C(C#N)(C#N)C1(C#N)C(=N)O3 (stereo unspecified),3.08%
23,N#CC(C(=O)NCc1ccccc1)c1nc2ccccc2nc1N1CCCC1 (stereo unspecified),-0.08%

row,Structure (SMILES),fluorescence artifact activation
1,NC(=O)C1(NC(=O)[C@@H]2CC3(CC(c4cccc(NC(=O)[C@@H]5CCC(=O)N5)c4)=NO3)CN2C(=O)c2ccccc2)CC1 (stereo partly specified),0.3%
2,Cc1nnc(NC(=O)CS(=O)(=O)Cc2ccccc2)s1,-0.07%
3,O=c1nc2c(O)cccn2c2c1c(=O)[nH]c1ccccc12,0.02%
4,CC1(C)c2ccccc2N2CC(=O)N(CC(N)=O)C21C (stereo unspecified),20.9% (active)
5,CC(=O)N(C)c1ccc(C(O)(C(F)(F)F)C(F)(F)F)cc1,7.43%
6,COc1ccccc1NC(=O)/C=C/C(=O)O,0.29%
7,CCCC(=O)NCCCc1nc2ccccc2n1C,43.2% (active)
8,CN1CCS/C1=C\C=C1/SC(=S)N(CC(=O)O)C1=O,-0.02%
9,COc1cccc2c1C(=O)c1c(O)c3c(c(O)c1C2=O)C[C@@](O)(C(=O)CO)C[C@@H]3O[C@H]1C[C@H](N)[C@H](O)[C@H](C)O1,-0.07%
10,CC(NC(=O)COc1ccc(N(C)S(=O)(=O)c2ccccc2)cc1)c1ccccc1 (stereo unspecified),0.07%
11,Cc1sc2nc(COC(=O)c3cccc(S(=O)(=O)N(C)c4ccccc4)c3)[nH]c(=O)c2c1C,0.1%
12,Cc1ccc(N=Nc2c(O)[nH]c3ccc(F)cc23)cc1,6.29%
13,Cc1cc(S(=O)(=O)Nc2c(C)nn(C)c2C)c(Cl)cc1Cl,0.08%
14,Cc1ccc(S(=O)(=O)Nc2ccc3ncccc3c2[N+](=O)[O-])cc1,0.33%
15,O=C1c2ccccc2C(=O)N1c1ccc(Cc2ccncc2)cc1,5.28%
16,Cc1ccc(S(=O)(=O)Nc2nc3ccccc3nc2NCc2ccco2)cc1,2.57%
17,CC(C)C[C@@H](CN=[N+]=[N-])N1CCN(C)CCC1=O,0.09%
18,CCS(=O)(=O)N1Cc2ccccc2CC1C(=O)Nc1ccc(OC)cc1OC (stereo unspecified),0.07%
19,N#Cc1c(NCCCO)nc(-c2ccccc2)c2c1CCCC2,4.04%
20,Cc1cccc(OCCNc2ccc(C(F)(F)F)cc2[N+](=O)[O-])c1,43.7% (active)
21,CCOC(=O)c1sc(-c2ccc(F)cc2)cc1NC(=O)Nc1ccccc1OC,7.09%
22,CN(Cc1ccccc1)C(=O)c1cccc(N2C(=O)NC3CC2(C)Oc2ccccc23)c1 (stereo unspecified),14.2% (active)
23,CC(=O)C1=C(C)N(Cc2ccccc2)C(=O)N[C@@H]1c1cccc(C(F)(F)F)c1,-0.08%

# From PubChem BioAssay AID504382 (The Scripps Research Institute Molecular Screening Center, 2011)
